We go through three compounds from paper PMC2633472 (European journal of pharmacology, 2008).

Entries after “also recorded” stand apart in the source; their conditions may differ. A value given as a limit tells only on which side of the number the result lay.

Series [1] has as its system Sprague-Dawley rats. As to the kind of experiment: Conditioned taste aversion test. The format is in vivo, rat.
The target in series [2] is Transporter, Norepinephrine (NET) (Homo sapiens, UniProt P23975). As to the kind of experiment: Radioligand displacement. The format is binding.
Sequence of Transporter, Norepinephrine (NET) (P23975 whole entry): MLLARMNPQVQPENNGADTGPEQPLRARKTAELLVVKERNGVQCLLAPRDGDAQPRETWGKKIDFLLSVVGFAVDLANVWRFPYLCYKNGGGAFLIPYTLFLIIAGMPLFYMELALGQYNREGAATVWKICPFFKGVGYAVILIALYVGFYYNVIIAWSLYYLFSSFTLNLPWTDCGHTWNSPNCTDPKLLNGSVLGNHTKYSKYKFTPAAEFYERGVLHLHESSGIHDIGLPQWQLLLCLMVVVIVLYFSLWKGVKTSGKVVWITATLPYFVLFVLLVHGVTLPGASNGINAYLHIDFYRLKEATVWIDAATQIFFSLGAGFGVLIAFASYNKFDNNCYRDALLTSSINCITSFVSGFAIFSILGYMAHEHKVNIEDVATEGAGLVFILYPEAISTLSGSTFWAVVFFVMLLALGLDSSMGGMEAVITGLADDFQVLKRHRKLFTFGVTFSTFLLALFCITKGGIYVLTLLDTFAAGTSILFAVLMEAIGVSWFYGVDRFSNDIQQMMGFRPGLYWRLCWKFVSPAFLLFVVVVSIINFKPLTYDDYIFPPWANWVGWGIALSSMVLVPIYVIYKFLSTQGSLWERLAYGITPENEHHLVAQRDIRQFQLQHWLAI
The target in series [3] is Phorobol Ester. The experiment in a line: Radioligand displacement. The settings on record: read-out: BINDING Phorobol Ester; displacement of specific radioactive ligand. (In a radioligand displacement assay an active substance lowers the binding of a labelled ligand.)
For series [4], the system named is Sprague-Dawley rats. As to the kind of experiment: Spontaneous locomotor activity. It counts as in vivo, rat. The essentials:
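Cannulated male Sprague-Dawley rats were acclimatized 60 min to a novel home cage, removed, given vehicle or 5 nmole test compound i.c.v., and returned at once. An infrared beam monitor (4 × 8 frame) recorded 60 min. Beam breaks changing location counted as ambulatory; all others as non-ambulatory fine movement. n=10.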

Series [5] addresses GPR103 (Homo sapiens, UniProt Q96P65). The experiment in a line: Radioligand displacement. The format is binding.
Series [6] addresses Opiate κ (KOR) (Homo sapiens, UniProt P41145). The experiment in a line: Selectivity FLIPR activity assay. It counts as cell-based. The procedure, abridged:
(§1)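 Calcium FLIPR format: receptor-expressing cells were loaded 1 h at 37°C with fluo-4 in Hanks' balanced salt solution plus 20 mM HEPES (pH 7.4). Receptor activation was then measured as intracellular Ca2+ fluorescence in the presence of increasing test compound concentrations. The top concentration reported was 10 uM.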

Series [7] concerns the target MCH2R (Homo sapiens, UniProt Q969V1). The experiment in a line: Selectivity FLIPR activity assay. It counts as cell-based. The procedure, abridged:
as §1

The target in series [8] is Histamine H1 (Homo sapiens, UniProt P35367). As to the kind of experiment: Radioligand displacement. It counts as binding.
Sequence of Histamine H1 (P35367 whole entry): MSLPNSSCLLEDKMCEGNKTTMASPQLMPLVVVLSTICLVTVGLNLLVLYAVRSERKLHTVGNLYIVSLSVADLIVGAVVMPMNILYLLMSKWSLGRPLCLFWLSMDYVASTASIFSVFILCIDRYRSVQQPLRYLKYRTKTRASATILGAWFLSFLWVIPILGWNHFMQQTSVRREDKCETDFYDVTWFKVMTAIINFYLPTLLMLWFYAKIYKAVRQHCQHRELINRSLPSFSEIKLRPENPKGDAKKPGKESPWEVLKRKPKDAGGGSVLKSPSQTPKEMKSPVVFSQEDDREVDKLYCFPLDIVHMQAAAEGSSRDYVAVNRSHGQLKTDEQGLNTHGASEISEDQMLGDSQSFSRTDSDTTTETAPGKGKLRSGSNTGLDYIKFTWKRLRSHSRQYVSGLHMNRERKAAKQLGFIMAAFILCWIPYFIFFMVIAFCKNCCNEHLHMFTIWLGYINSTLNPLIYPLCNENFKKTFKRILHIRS
A short description of series [9]: Pharmacokinetics in rats after intravenous administration. The format is in vivo. The following applies: rat, plasma, 5 mg/kg.
The target in series [10] is Muscarinic M2 (Homo sapiens, UniProt P08172). The experiment in a line: Radioligand displacement. It counts as binding.
For series [11], the target named is Muscarinic M3 (Homo sapiens, UniProt P20309). The experiment in a line: Radioligand displacement. The format is binding.
Series [12] concerns the target T1, rat MCH1 receptor (Rattus norvegicus, UniProt P97639). The experiment in a line: MCH-induced Ca2+ mobilization. It counts as cell-based.
The target of series [13] is Adenosine A1 (Homo sapiens, UniProt P30542). As to the kind of experiment: Radioligand displacement. The format is binding.
Sequence of Adenosine A1 (P30542 whole entry): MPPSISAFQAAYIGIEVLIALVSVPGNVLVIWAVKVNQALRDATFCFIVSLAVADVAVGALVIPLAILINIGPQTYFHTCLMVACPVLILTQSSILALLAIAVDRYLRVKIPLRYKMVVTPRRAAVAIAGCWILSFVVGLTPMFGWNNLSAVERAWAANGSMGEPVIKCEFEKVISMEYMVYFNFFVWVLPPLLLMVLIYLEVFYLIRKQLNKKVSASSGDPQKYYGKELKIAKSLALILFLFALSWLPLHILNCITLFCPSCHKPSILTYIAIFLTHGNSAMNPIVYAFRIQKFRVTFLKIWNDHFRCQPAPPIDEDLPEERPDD
The target in series [14] is Dopamine D2s (Homo sapiens, UniProt P14416). The experiment in a line: Radioligand displacement. The format is binding.
In series [15] the target is Dopamine D1 (Homo sapiens, UniProt P21728). As to the kind of experiment: Radioligand displacement. The format is binding.
Sequence of Dopamine D1 (P21728 whole entry): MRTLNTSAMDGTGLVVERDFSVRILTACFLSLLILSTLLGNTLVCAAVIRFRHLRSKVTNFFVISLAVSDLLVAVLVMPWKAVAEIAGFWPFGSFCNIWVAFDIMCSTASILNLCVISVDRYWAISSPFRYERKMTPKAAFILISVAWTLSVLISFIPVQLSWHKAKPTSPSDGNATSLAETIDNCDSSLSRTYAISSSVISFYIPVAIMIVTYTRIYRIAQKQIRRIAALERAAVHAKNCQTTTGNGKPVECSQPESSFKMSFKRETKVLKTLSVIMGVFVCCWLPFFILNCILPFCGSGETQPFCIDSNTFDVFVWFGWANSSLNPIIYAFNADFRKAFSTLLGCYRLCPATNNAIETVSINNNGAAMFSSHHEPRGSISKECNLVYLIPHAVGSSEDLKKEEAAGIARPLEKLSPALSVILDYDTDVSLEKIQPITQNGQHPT
Series [16] has as its target GPR10 (Homo sapiens, UniProt P49683). As to the kind of experiment: Selectivity FLIPR activity assay. The format is cell-based. The essentials: as §1
Series [17] has as its target Opiate μ (OP3, MOP) (Homo sapiens, UniProt P35372). The experiment in a line: Radioligand displacement. It counts as binding.
The target of series [18] is Nicotinic Acetylcholine α1, Bungarotoxin (Homo sapiens, UniProt P02708+P07510+Q07001). As to the kind of experiment: biochemical. It counts as binding.
Series [19] addresses Prostanoid EP4 (Homo sapiens, UniProt P35408). The experiment in a line: Radioligand displacement. It counts as binding.
For series [20], the target named is Orexin 1R (Homo sapiens, UniProt O43613). As to the kind of experiment: Selectivity FLIPR activity assay. The format is cell-based. The procedure, abridged: as §1
Sequence of Orexin 1R (O43613 whole entry): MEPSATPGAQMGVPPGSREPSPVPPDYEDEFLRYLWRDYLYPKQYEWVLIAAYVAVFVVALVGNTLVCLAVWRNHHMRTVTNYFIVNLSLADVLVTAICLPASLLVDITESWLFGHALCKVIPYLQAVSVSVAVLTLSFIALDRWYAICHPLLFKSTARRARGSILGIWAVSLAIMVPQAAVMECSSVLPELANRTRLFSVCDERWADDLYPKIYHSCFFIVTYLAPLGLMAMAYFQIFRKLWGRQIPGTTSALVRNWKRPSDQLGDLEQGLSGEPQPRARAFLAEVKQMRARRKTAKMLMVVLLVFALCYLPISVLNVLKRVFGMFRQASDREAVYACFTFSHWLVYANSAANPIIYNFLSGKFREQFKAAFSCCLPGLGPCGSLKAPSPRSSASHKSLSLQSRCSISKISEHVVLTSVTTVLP
Series [21] addresses NPY2R (Homo sapiens, UniProt P49146). The experiment in a line: Selectivity FLIPR activity assay. It counts as cell-based. The procedure, abridged: as §1
The target in series [22] is Adrenergic β1/β2. As to the kind of experiment: Radioligand displacement. The following applies: read-out: BINDING Adrenergic β1/β2; displacement of specific radioactive ligand.
Series [23] addresses Adenosine A2A (Homo sapiens, UniProt P29274). As to the kind of experiment: Radioligand displacement. The format is binding.
The target in series [24] is hERG channel (Homo sapiens, UniProt Q12809). As to the kind of experiment: in vitro hERG electrophysiology assay. The format is cell-based. For orientation: hERG is a cardiac potassium channel; its block is linked to QT prolongation.
Sequence of hERG channel (Q12809 whole entry): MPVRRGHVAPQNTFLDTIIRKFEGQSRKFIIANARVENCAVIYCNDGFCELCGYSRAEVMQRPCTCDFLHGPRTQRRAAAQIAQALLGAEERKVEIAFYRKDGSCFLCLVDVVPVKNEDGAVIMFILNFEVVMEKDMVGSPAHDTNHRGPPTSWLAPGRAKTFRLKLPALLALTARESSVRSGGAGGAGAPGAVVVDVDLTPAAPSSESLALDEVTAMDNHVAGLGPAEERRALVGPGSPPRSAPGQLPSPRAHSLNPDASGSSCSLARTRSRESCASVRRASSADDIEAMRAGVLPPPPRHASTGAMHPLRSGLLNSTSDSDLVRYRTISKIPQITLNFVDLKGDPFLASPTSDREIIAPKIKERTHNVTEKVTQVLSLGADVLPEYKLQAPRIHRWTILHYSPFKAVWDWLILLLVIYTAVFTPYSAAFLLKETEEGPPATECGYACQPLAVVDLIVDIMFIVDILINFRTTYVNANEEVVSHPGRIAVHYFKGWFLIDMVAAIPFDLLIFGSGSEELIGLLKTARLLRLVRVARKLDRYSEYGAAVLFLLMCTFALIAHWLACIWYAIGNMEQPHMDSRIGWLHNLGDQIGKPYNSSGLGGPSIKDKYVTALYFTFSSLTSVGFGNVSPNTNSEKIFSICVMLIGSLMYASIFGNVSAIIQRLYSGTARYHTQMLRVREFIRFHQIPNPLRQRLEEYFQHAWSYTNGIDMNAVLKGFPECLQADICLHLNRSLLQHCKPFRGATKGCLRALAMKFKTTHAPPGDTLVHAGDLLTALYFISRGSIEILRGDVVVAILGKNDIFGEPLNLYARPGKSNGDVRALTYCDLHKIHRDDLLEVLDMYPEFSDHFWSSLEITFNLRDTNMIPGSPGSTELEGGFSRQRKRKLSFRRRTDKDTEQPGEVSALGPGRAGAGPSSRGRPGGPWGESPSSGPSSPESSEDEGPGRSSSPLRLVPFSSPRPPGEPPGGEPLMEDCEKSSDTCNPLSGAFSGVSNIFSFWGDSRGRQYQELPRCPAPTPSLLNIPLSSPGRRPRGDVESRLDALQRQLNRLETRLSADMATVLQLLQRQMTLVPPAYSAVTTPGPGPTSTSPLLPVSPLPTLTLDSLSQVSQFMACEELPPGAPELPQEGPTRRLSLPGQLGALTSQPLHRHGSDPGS
In series [25] the target is T1, rat MCH1 receptor. The format is binding.
Series [26] deals with Rolipram. As to the kind of experiment: Radioligand displacement. The settings on record: read-out: BINDING Rolipram; displacement of specific radioactive ligand.
The subject of series [27] is Sprague-Dawley rats. As to the kind of experiment: MCH-induced food intake in satiated rats. It counts as in vivo, rat. The following applies: 2 nmole i.c.v. The essentials: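 Cannulated male Sprague-Dawley rats were kept in wire-bottom cages >3 weeks and screened by drinking >5 ml/1 h after 50 ng angiotensin II. Satiated rats got 10 μl i.c.v. over 2 min at 7–8 a.m.: aCSF, MCH 2 nmole, or MCH plus test compound (1 or 5 nmole). Vehicles were DMSO-matched (up to 5% v/v). Food came 10 min later; cumulative intake over 4 h; ANOVA/Bonferroni.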

T1 sequence (P97639 whole entry): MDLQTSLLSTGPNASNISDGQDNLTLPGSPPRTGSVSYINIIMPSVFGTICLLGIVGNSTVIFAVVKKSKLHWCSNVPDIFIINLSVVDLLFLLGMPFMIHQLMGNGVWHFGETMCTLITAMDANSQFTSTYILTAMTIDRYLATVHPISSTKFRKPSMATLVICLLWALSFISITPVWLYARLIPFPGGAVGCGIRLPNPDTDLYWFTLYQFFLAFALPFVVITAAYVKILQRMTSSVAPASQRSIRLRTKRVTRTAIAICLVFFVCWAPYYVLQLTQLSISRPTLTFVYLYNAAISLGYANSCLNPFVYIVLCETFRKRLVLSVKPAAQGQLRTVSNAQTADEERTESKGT
Sequence of Opiate μ (OP3, MOP) (P35372 whole entry): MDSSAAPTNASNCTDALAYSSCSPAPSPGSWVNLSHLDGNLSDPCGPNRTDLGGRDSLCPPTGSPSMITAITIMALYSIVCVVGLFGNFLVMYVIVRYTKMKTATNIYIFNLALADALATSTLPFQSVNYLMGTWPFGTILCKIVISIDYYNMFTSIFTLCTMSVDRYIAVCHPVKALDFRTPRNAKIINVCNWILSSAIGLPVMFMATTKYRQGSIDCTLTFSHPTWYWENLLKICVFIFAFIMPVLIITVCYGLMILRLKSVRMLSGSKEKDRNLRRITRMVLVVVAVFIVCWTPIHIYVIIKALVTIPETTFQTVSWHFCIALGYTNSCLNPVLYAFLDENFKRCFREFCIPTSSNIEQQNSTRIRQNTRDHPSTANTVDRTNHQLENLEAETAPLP
Sequence of Adenosine A2A (P29274 whole entry): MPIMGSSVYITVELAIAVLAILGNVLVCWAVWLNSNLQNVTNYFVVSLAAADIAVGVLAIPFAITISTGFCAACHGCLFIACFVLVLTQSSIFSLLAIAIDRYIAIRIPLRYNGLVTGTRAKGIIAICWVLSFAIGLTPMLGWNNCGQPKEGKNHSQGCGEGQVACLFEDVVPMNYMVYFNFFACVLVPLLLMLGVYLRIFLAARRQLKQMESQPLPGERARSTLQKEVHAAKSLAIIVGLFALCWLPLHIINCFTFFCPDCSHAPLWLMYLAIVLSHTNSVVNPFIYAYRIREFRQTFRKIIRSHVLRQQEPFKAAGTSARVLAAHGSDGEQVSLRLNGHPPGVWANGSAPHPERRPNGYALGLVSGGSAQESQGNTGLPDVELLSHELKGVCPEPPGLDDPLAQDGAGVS
Sequence of GPR10 (P49683 whole entry, species assumed): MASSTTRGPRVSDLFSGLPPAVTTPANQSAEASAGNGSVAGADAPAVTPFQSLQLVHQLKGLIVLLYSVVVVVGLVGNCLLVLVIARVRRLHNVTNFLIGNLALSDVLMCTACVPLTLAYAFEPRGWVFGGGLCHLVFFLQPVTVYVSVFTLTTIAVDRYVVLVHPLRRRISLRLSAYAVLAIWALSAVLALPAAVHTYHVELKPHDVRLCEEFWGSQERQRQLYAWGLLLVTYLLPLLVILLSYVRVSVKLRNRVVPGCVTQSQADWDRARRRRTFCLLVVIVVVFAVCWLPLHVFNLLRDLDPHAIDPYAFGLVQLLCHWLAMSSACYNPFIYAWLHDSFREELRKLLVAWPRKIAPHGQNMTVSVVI

For `[Cl-].[Li+]` [LiCl, Lithium chloride, reference compound], in [1] (300 mg/kg, i.p., positive control, P<0.01 vs. vehicle group), the taste aversion effect entry was “robust taste aversion effect”.
A word on the Tmax: it is the time from dosing to the highest level. As usually defined, the AUC(0-inf) is total exposure, with the tail of the curve extrapolated. The low end stands for less exposure, the high end for more exposure. By half-life is commonly meant the time in which the quantity being followed falls by half. With `C[C@@H](CNCc1ccccc1)N1C[C@H](CCCNC(=N)N)N(CCc2cccc(F)c2)C1=S` [TPI 1361-17, N-(3-{(4S)-1-[(1S)-2-(benzylamino)-1-methylethyl]-3-[2-(3-fluorophenyl)ethyl]-2-thioxoimidazolidin-4-yl}propyl)guanidine], the IC50 in series [2], in [3], in series [5], in [8], in series [10] and in series [11] was > 1000 nM in each case. Moreover, the IC50 in [13], in series [14], in series [15], in series [17], in series [18] and in series [19] was > 1000 nM throughout. The IC50 was > 1000 nM in [22]; > 1000 nM in [23]; > 10000 nM in series [24]; 31.8 ± 8.66 nM in series [25]; > 1000 nM in [26]. Further, the “ambulatory and non-ambulatory movements vs vehicle” value in [4] (five nmole i.c.v., monitored for 60 minutes) is “no significant differences”. In addition, the “detectable changes in movement” value in series [4] (five or one nmole i.c.v.) is “did not exhibit any detectable changes in movement”. Moreover, in [6], the “selectivity for MCH1 receptor compared to kappa opioid receptors” value is listed as “more than 1,000 fold”. In series [7], the “selectivity for MCH1 receptor compared to human MCH2 receptor” value is on record as “more than 1,000 fold”. The Tmax in [9] amounted to 4.98 min. Also, the AUC(0-inf) in series [9] (AUC0-∞ (mean value), intravenous, mean) is 2440 ng·h/mL. In series [9] (plasma elimination half-life (mean value), intravenous, mean), this compound gave a half-life of 2.7 h. In addition, the “pA2 (Schild regression)” value in series [12] (MCH dose response curves with increasing concentrations of antagonist) is on record as 9.43. The “effect on basal Ca2+ level by itself” value in series [12] (compound alone, no MCH) is “did not change the basal Ca^2+ level”. For the same compound, in [12] (r^2 = 0.975), the Schild regression slope is on record as 1.085 ± 0.010. Moreover, the “aversive effect in taste aversion test” value in [1] (10 nmole, i.c.v., saccharin preference) is on record as “did not result in any aversive effect”. Also, in series [16], the “selectivity for MCH1 receptor compared to prolactin releasing peptide receptor” value was “more than 1,000 fold”. In addition, the “selectivity for MCH1 receptor compared to orexin 1R” value in series [20] is recorded as “more than 1,000 fold”. For the same compound, the “selectivity for MCH1 receptor compared to neuropeptide Y2” value in series [21] is given as “more than 1,000 fold”. For the same compound, the “activity in a hERG channel assay” value in series [24] (result in words) was “not show activity; also recorded: no activity was detected”. Further, the “displacement of the binding of [125I] MCH” value in series [25] (rat MCH1 receptor membranes) was “completely displaced”.
For the compound `CSCC[C@@H]1NC(=O)[C@@H](NC(=O)[C@H](CCCNC(=N)N)NC(=O)[C@H](CC(C)C)NC(=O)[C@H](CCSC)NC(=O)[C@H](CC(=O)O)NC(=O)[C@H](Cc2ccccc2)NC(=O)[C@@H](N)CC(=O)O)CSSC[C@@H](C(=O)N[C@@H](Cc2c[nH]c3ccccc23)C(=O)N[C@@H](CCC(N)=O)C(=O)N[C@H](C(=O)O)C(C)C)NC(=O)[C@@H]2CCCN2C(=O)[C@H](CCCNC(=N)N)NC(=O)[C@H](Cc2ccc(O)cc2)NC(=O)[C@H](C(C)C)NC(=O)[C@H](CCCNC(=N)N)NC(=O)CNC(=O)[C@H](CC(C)C)NC1=O` [MCH, Melanin-concentrating hormone], the “feeding after intracerebroventricular injection” value in series [27] was “induced rapid and robust feeding”.
